Data published in ChEMBL document CHEMBL4346653, “A2B Adenosine Receptor Antagonists with Picomolar Potency” (J Med Chem, 2019).
Values after ≈ are worked out from the molar mass of the structure shown.

Columns and labels:
[1] = Semi-thermodynamic solubility of the compound at 200 uM after 24 hrs by LC/MS-based shake-flask method; format: physicochemical; conditions: read-out: Therm_solubility
Adenosine receptor A1 [2] = target: T1, Adenosine receptor A1 (Mus musculus, UniProt Q60612); test: Displacement of [3H]DPCPX from recombinant mouse A1 adenosine receptor expressed in CHO cell membranes measured after 60 mins by liquid scintillation counting method
T1 sequence (Q60612 whole entry): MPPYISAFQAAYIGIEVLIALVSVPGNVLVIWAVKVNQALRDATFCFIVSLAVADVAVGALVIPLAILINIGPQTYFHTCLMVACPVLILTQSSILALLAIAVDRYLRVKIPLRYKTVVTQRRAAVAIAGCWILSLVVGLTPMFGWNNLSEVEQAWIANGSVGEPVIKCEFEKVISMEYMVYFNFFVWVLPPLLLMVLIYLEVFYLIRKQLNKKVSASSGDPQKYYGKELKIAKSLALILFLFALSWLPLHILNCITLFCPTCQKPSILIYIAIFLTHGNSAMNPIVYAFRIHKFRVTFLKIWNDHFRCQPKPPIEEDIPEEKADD

Adenosine receptor A3 [3] = target: T2, Adenosine receptor A3 (Rattus norvegicus, UniProt P28647); test: Binding affinity to rat A3 adenosine receptor
T2 sequence (P28647 whole entry): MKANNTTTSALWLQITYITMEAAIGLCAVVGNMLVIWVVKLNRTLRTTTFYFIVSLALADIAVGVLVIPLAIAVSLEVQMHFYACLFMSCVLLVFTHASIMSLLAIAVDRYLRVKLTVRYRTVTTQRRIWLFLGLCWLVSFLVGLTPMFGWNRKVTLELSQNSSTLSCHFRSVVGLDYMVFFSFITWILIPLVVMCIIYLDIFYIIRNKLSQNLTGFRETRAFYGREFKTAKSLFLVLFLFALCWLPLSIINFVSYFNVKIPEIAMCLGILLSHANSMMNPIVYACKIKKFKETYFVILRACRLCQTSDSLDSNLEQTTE

Adenosine receptor A2b [4] = target: T3, Adenosine receptor A2b (Mus musculus, UniProt Q60614); test: Displacement of [3H]PSB-603 from recombinant mouse A2B adenosine receptor expressed in CHO cell membranes measured after 75 mins by liquid scintillation counting method
T3 sequence (Q60614 whole entry): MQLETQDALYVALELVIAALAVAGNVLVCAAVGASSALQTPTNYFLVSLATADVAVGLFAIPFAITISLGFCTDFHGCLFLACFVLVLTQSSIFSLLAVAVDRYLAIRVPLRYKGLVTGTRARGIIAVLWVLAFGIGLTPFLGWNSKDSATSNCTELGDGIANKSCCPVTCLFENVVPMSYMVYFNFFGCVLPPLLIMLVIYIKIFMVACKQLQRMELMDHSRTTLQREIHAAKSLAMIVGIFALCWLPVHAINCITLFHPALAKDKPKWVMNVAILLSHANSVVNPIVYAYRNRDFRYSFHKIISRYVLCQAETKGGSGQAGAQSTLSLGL

Adenosine receptor A2a [5] = target: Adenosine receptor A2a (Mus musculus, UniProt Q60613); test: Displacement of [3H]MSX-2 from recombinant mouse A2A adenosine receptor expressed in CHO cell membranes measured after 60 mins by liquid scintillation counting method
Adenosine receptor A2a (Mus musculus, UniProt Q60613), sequence (Q60613 whole entry): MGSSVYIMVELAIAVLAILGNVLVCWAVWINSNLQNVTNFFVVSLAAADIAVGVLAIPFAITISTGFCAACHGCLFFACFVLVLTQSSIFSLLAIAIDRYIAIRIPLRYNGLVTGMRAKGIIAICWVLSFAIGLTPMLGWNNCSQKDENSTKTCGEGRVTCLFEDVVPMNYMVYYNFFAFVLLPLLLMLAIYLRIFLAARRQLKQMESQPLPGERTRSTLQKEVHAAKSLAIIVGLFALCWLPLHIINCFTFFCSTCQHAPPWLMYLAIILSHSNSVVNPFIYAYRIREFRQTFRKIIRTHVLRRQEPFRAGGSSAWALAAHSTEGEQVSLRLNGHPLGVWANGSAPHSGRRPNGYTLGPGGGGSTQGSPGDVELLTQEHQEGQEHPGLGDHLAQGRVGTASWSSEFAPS

Adenosine receptor A3 [6] = target: T4, Adenosine receptor A3 (Mus musculus, UniProt Q61618); test: Displacement of [3H]NECA from recombinant mouse A3 adenosine receptor expressed in CHO cell membranes measured after 180 mins by liquid scintillation counting method
T4 sequence (Q61618 whole entry): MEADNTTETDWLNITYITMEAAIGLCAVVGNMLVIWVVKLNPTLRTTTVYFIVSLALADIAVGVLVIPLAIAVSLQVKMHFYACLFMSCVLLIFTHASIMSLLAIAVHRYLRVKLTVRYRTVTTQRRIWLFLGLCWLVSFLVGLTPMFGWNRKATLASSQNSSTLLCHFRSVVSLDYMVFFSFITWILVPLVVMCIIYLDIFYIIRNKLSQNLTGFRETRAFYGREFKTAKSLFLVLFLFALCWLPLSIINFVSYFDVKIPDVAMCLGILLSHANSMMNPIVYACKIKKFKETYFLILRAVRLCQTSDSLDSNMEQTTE

Adenosine receptor A2a [7] = target: T5, Adenosine receptor A2a (Homo sapiens, UniProt P29274); test: Displacement of [3H]MSX-2 from recombinant human A2A adenosine receptor expressed in CHO cell membranes measured after 60 mins by liquid scintillation counting method
T5 sequence (P29274 whole entry): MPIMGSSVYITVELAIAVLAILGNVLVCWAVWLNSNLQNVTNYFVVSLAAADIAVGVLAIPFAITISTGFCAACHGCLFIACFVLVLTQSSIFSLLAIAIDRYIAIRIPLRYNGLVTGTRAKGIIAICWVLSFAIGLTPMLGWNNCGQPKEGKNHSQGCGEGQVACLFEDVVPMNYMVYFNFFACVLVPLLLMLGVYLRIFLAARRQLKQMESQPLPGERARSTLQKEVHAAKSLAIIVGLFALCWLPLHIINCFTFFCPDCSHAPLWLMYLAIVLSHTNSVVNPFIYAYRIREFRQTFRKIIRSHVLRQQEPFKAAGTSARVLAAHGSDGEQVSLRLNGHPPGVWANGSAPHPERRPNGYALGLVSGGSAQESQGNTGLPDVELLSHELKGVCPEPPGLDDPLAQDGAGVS
Procedure, shortened: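 Human A2A receptor binding against [3H]MSX-2, n = 3. Ki values (± SEM, nM) come from concentration-inhibition curves. Some Ki values are marked as derived from an extrapolated curve.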

Adenosine receptor A2b [8] = target: T6, Adenosine receptor A2b (Rattus norvegicus, UniProt P29276); test: Displacement of [3H]PSB-603 from recombinant rat A2B adenosine receptor expressed in CHO cell membranes measured after 75 mins by liquid scintillation counting method
T6 sequence (P29276 whole entry): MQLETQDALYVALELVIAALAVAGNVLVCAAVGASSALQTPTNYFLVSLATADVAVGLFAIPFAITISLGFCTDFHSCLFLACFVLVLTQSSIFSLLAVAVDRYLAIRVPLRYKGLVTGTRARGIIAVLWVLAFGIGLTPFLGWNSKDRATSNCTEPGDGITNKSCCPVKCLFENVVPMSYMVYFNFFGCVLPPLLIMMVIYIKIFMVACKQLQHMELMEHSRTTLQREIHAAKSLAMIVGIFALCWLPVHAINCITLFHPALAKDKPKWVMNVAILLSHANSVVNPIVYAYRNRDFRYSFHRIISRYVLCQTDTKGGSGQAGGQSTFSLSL

Adenosine receptor A1 [9] = target: T7, Adenosine receptor A1 (Homo sapiens, UniProt P30542); test: Displacement of [3H]DPCPX from recombinant human A1 adenosine receptor expressed in CHO cell membranes measured after 120 mins by topcount scintillation counting method
T7 sequence (P30542 whole entry): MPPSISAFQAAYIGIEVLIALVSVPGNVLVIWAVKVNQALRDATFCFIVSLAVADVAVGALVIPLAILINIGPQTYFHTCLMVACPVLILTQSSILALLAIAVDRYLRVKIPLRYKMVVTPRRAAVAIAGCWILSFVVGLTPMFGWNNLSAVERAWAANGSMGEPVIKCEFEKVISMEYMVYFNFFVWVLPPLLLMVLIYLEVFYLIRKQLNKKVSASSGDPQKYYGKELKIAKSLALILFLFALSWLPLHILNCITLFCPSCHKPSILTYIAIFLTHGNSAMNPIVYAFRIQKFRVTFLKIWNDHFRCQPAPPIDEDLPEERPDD

Adenosine receptor A2a [10] = target: T5, Adenosine receptor A2a; test: Displacement of [3H]ZM241385 from recombinant human A2A adenosine receptor expressed in CHO cell membranes measured after 60 mins by topcount scintillation counting method
Adenosine receptor A2b [11] = target: T8, Adenosine receptor A2b (Homo sapiens, UniProt P29275); test: Displacement of [3H]DPCPX from recombinant human A2B adenosine receptor expressed in HEK293 cell membranes measured after 60 mins by topcount scintillation counting method
T8 sequence (P29275 whole entry): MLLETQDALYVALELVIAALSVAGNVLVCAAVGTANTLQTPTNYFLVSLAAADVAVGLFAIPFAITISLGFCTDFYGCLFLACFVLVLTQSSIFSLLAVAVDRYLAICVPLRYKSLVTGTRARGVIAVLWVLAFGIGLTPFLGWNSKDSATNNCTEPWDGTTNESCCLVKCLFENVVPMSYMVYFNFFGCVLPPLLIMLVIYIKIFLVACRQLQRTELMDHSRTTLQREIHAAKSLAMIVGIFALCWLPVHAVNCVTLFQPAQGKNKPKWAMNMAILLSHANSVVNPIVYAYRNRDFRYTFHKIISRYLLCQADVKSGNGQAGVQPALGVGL

Adenosine receptor A3 [12] = target: T9, Adenosine receptor A3 (Homo sapiens, UniProt P0DMS8); test: Displacement of [3H]MRE3008-F20 from recombinant human A3 adenosine receptor expressed in CHO cell membranes measured after 120 mins by topcount scintillation counting method
T9 sequence (P0DMS8 whole entry): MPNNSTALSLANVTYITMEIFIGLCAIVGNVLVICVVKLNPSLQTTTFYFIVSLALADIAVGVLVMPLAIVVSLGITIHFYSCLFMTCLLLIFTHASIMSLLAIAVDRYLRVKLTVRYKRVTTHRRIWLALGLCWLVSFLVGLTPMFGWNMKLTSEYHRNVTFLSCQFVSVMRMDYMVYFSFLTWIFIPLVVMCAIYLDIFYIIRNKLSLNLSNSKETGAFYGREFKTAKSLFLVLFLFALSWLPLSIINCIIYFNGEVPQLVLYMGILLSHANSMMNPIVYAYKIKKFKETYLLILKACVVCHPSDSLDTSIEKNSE

Adenosine receptor A1 [13] = target: T1, Adenosine receptor A1; test: Displacement of [3H]CCPA from recombinant mouse A1 adenosine receptor expressed in CHO cell membranes measured after 60 mins by liquid scintillation counting method

Compound | solubility thermodynamic at 24 h, 200 µM [1] | Ki (Adenosine receptor A3 [3]) | Ki (Adenosine receptor A2b [4]) | Ki (Adenosine receptor A2a [5]) | Ki (Adenosine receptor A3 [6]) | other results
CCCn1c(=O)[nH]c2nc(-c3ccc(S(=O)(=O)N4CCN(c5ccc(Cl)cc5)CC4)cc3)[nH]c2c1=O | 3.2 µM (≈ 1.69 µg/mL) | – | – | – | – | –
CCCn1c(=O)[nH]c2nc(-c3ccc(S(=O)(=O)O)cc3)[nH]c2c1=O | – | > 10 µM | 1940 nM | > 10 µM | > 10 µM | Ki (Adenosine receptor A1 [2]): 591 nM; Ki (Adenosine receptor A2a [7]): 3.79 µM; Ki (Adenosine receptor A2b [8]): 3.14 µM
O=C(Nc1nc2nn(CCCc3ccccc3)cc2c2nc(-c3ccco3)nn12)c1cccc2ccccc12 | – | – | – | – | – | Ki (Adenosine receptor A1 [9]): 1100 nM; Ki (Adenosine receptor A2a [10]): 800 nM; Ki (Adenosine receptor A2b [11]): 20 nM; Ki (Adenosine receptor A3 [12]): 300 nM

Further lines, with some results ahead:

solubility thermodynamic at 24 h, 200 µM [1] | Ki (Adenosine receptor A3 [3]) | Ki (Adenosine receptor A2b [4]) | Ki (Adenosine receptor A2a [5]) | Ki (Adenosine receptor A3 [6]) | Compound | other results
– | > 10 µM | 3.12 nM | > 10 µM | > 10 µM | CCCn1c(=O)c2[nH]c(-c3ccc(OCC(=O)Nc4ccc(C#N)cc4)cc3)nc2n(CCC)c1=O | Ki (Adenosine receptor A1 [13]): 1.45 nM
3.2 µM (≈ 1.74 µg/mL) | – | – | – | – | CCCn1c(=O)[nH]c2nc(-c3ccc(S(=O)(=O)N4CCN(Cc5ccc(Cl)cc5)CC4)cc3)[nH]c2c1=O | –
